Measured values pooled from the literature.
Each line is one published result; the experiments were not run side by side. Converted amounts (≈) assume the structure as drawn.

With `CONc1ccnc(Nc2cccc(-c3cccnc3)c2)n1` the EC50 was > 12 µM (MV4-11; cell growth or viability, ATP luminescence; 72 h).
For `COc1ccc(S(=O)(=O)N(C(C)=O)c2ccccc2/C=C/c2cc[n+]([O-])cc2)cc1`, the MIC was > 30 µM (Staphylococcus aureus; microbial growth; NCTC8325).
`COC(=O)c1cccc(Nc2nccc(NC3CCCCC3)n2)c1` has an EC50 of 5.23 µM (MV4-11; cell growth or viability, ATP luminescence; 72 h).
`O=C1NC(=S)S/C1=C\c1c2ccccc2c(-c2ccc(N(c3ccccc3)c3ccccc3)cc2)c2ccccc12` has an MBC of > 1000 µg/mL (Micrococcus luteus; microbial killing, broth dilution; ATCC10240).
The MIC of `C#CCCCCC(=O)Nc1ccccc1` is reported as > 100 µM (Staphylococcus aureus; microbial growth; NCTC8325).
For `Cc1nn(-c2nc3ccc(Br)cc3s2)c2c1C(=O)c1ccccc1-2`, the inhibition zone was 10 mm (Staphylococcus aureus; microbial growth, well diffusion; NCIM5021; 125 µg/mL).
The EC50 of `c1cncc(-c2cccc(Nc3nccc(NC4CCC4)n3)c2)c1` is reported as > 17 µM (MV4-11; cell growth or viability, ATP luminescence; 72 h).
For `Cc1ccc(Nc2nccc(N(C)c3ccc4c(C)n(C)nc4c3)n2)cc1S(N)(=O)=O`, the MIC was > 30 µM (Staphylococcus aureus; microbial growth; NCTC8325).
With `CC(C)c1nn(-c2nc3ccc(Br)cc3s2)c2c1C(=O)c1ccccc1-2` the inhibition zone was 11 mm (Staphylococcus aureus; microbial growth, well diffusion; NCIM5021; 500 µg/mL).
With `CN(C)C1CCN(C(=O)c2ccc(NC(=O)Nc3ccc(-c4nc(N5CCOCC5)nc(N5CCOCC5)n4)cc3)cc2)CC1` the MIC was > 30 µM (Staphylococcus aureus; microbial growth; NCTC8325).
For `c1cncc(-c2cccc(Nc3nccc(NC4CCOCC4)n3)c2)c1`, the EC50 was 1.88 µM (MV4-11; cell growth or viability, ATP luminescence; 72 h).
With `COc1ccc2nc(-n3nc(CC(C)C)c4c3-c3ccccc3C4=O)sc2c1` the inhibition zone was 12 mm (Staphylococcus aureus; microbial growth, well diffusion; NCIM5021; 500 µg/mL).
With `CNC(=O)c1cc(Oc2ccc(NC(=O)Nc3cc(C(C)(C)C)nn3-c3ccc4ncccc4c3)c(F)c2)ccn1` the MIC was > 30 µM (Staphylococcus aureus; microbial growth; NCTC8325).
The inhibition zone of `Cc1ccc2nc(-n3nc(C(C)C)c4c3-c3ccccc3C4=O)sc2c1` is reported as 12 mm (Staphylococcus aureus; microbial growth, well diffusion; NCIM5021; 125 µg/mL).
With `Cc1cnc(Nc2ccc(N3CCN(C)CC3)cc2)nc1Nc1cccc(S(=O)(=O)NC(C)(C)C)c1` the MIC was > 30 µM (Staphylococcus aureus; microbial growth; NCTC8325).
For `O=C1NC(=S)N/C1=C\c1ccc(-c2ccc(N(c3ccccc3)c3ccccc3)cc2)cc1`, the MBC was > 1000 µg/mL (Staphylococcus aureus; microbial killing, broth dilution; ATCC25923).
`COc1ccc2nc(-n3nc(C)c4c3-c3ccccc3C4=O)sc2c1` has an inhibition zone of 12 mm (Staphylococcus aureus; microbial growth, well diffusion; NCIM5021; 500 µg/mL).
`O=C(O)CN1C(=O)/C(=C/c2ccc(-c3ccc(N(c4ccccc4)c4ccccc4)cc3)cc2)SC1=S` gave an MBC of 31.3 µg/mL (≈ 59.9 µM) (Micrococcus luteus; microbial killing, broth dilution; ATCC10240).
For `CC(C)Cc1nn(-c2nc3ccc(Cl)cc3s2)c2c1C(=O)c1ccccc1-2`, the inhibition zone was 10 mm (Staphylococcus aureus; microbial growth, well diffusion; NCIM5021; 125 µg/mL).
